Measurements: ChEMBL document CHEMBL1142628, “Antineoplastic agents 430. Isolation and structure of cribrostatins 3, 4, and 5 from the republic of maldives cribrochalina species” (2000)
Values after ≈ are worked out from the molar mass of the structure shown. Active and inactive are the calls of the source. The rule behind the calls is not given here.

Assays:
[1] = system: Neisseria gonorrhoeae; assay: Antibacterial activity against Neisseria gonorrhoeae ATCC 49226 by disk diffusion method; format: functional
[2] = system: Candida albicans; assay: Antifungal activity against Candida albicans ATCC 90028 at 100 ug/disk by disk diffusion method; format: functional, organism-based
[3] = system: OVCAR-3; assay: Growth inhibition of human OVCAR-3 cells; format: functional
Summary of the method: (§1)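 NCI 60-cell-line screen run by the standard NCI protocol. Each test agent ran in quadruplicate, with a top concentration of 10^-5 M and five log-spaced dilutions. GI50 values were averaged and reported as negative log GI50.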

[4] = system: Cryptococcus neoformans; assay: Antifungal activity against Cryptococcus neoformans ATCC 90112 at 100 ug/disk by disk diffusion method; format: functional, organism-based
[5] = system: Escherichia coli; assay: Antibacterial activity against Escherichia coli ATCC 25922 at 100 ug/disk by disk diffusion method; format: functional, organism-based
[6] = system: BXPC-3; assay: Growth inhibition of human BXPC3 cells; format: functional
[7] = system: Micrococcus luteus; assay: Antibacterial activity against Micrococcus luteus Presque Isle 456 by disk diffusion method; format: functional
[8] = system: KM-20L2; assay: Growth inhibition of human KM20L2 cells; format: functional
[9] = system: Staphylococcus aureus; assay: Antibacterial activity against Staphylococcus aureus ATCC 29213 at 100 ug/disk by disk diffusion method; format: functional, organism-based
[10] = system: NCI-H460; assay: (§2) Growth inhibition of human NCI-H460 cells; format: functional; summary of the method: as §1
[11] = system: Stenotrophomonas maltophilia; assay: Antibacterial activity against Stenotrophomonas maltophilia ATCC 13637 at 100 ug/disk by disk diffusion method; format: functional, organism-based
[12] = system: Bacillus subtilis; assay: Antibacterial activity against Bacillus subtilis Presque Isle 620 at 100 ug/disk by disk diffusion method; format: functional, organism-based
[13] = system: Enterococcus faecalis; assay: Antibacterial activity against Enterococcus faecalis ATCC 29212 at 100 ug/disk by disk diffusion method; format: functional, organism-based
[14] = system: DU-145; assay: Growth inhibition of human DU145 cells; format: functional; summary of the method: as §1
[15] = system: SF-295; assay: (§3) Growth inhibition of human SF295 cells; format: functional
Summary of the method: (§4)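 NCI human tumor cell line panel screen run to the standard NCI protocol. Each compound tested in quadruplicate with a top concentration of 10^-5 M and five log-spaced dilutions. GI50 values were averaged across replicates and reported as negative log GI50.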

[16] = system: P388; assay: Growth inhibition of mouse P388 cells; format: functional
[17] = system: Streptococcus pneumoniae; assay: Antibacterial activity against Streptococcus pneumoniae ATCC 6303 at 100 ug/disk by disk diffusion method; format: functional, organism-based
[18] = Growth inhibition of human HL60(TB) cells; format: functional, HL-60(TB); details: HL-60
Summary of the method: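 NCI human tumour cell-line panel screen run by the standard NCI protocol. Each compound was tested in quadruplicate, with an upper concentration limit of 10^-5 M and five log-spaced dilutions. GI50 values were averaged and reported as negative log GI50.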

[19] = system: SN12C; assay: Growth inhibition of human SN12C cells; format: functional; summary of the method: as §4
[20] = system: MDA-MB-435; assay: Growth inhibition of human MDA-MB-435 cells; format: functional; summary of the method: as §1
[21] = system: SNB-75; assay: Growth inhibition of human SNB75 cells; format: functional; summary of the method: as §4
[22] = system: SW-1736; assay: Growth inhibition of human SW1736 cells; format: functional
[23] = system: U-251; assay: Growth inhibition of human U251 cells; format: functional; summary of the method: as §4
[24] = system: SF-268; assay: Growth inhibition of human SF268 cells; format: functional; summary of the method: as §4
[25] = system: T47D; assay: Growth inhibition of human T47D cells; format: functional; summary of the method: as §4
[26] = system: Micrococcus luteus; assay: Antibacterial activity against Micrococcus luteus Presque Isle 456 at 100 ug/disk by disk diffusion method; format: functional, organism-based
[27] = system: Streptococcus pneumoniae; assay: Antibacterial activity against invasive Streptococcus pneumoniae isolate at 100 ug/disk by disk diffusion method; format: functional, organism-based
[28] = system: COLO 205; assay: Growth inhibition of human COLO205 cells; format: functional; summary of the method: as §1
[29] = system: SK-N-SH; assay: Growth inhibition of human SK-N-SH cells; format: functional
[30] = system: Streptococcus pneumoniae; assay: Antibacterial activity against penicillin-resistant Streptococcus pneumoniae isolate by disk diffusion method; format: functional
[31] = system: Neisseria gonorrhoeae; assay: Antibacterial activity against penicillin-resistant Neisseria gonorrhoeae isolate by disk diffusion method; format: functional
[32] = system: RXF 393; assay: Growth inhibition of human RXF393 cells; format: functional; summary of the method: as §4
[33] = system: Malme-3M; assay: Growth inhibition of human MALME-3M cells; format: functional; summary of the method: as §1
[34] = system: A549; assay: Growth inhibition of human A549/ATCC cells; format: functional; summary of the method: as §1
[35] = system: MOLT-4; assay: Growth inhibition of human MOLT4 cells; format: functional; summary of the method: as §1
[36] = system: SK-MEL-5; assay: Growth inhibition of human SK-MEL-5 cells; format: functional; summary of the method: as §4
[37] = system: Enterobacter cloacae; assay: Antibacterial activity against Enterobacter cloacae ATCC 13047 at 100 ug/disk by disk diffusion method; format: functional, organism-based
[38] = system: NCI-H460; assay: as §2; format: functional; summary of the method: as §1; remark: listed apart in the source
[39] = system: NCI-H522; assay: Growth inhibition of human NCI-H522 cells; format: functional; summary of the method: as §1
[40] = system: 786-0; assay: Growth inhibition of human 786-0 cells; format: functional; summary of the method: as §1
[41] = system: OVCAR-8; assay: Growth inhibition of human OVCAR8 cells; format: functional; summary of the method: as §1
[42] = system: K562; assay: Growth inhibition of human K562 cells; format: functional; summary of the method: as §1
[43] = system: MCF7; assay: Growth inhibition of human MCF7 cells; format: functional; summary of the method: as §1
[44] = system: Streptococcus sp. 'group A'; assay: Antibacterial activity against group A Streptococcus isolate by disk diffusion method; format: functional
[45] = system: CCRF-CEM; assay: Growth inhibition of human CCRF-CEM cells; format: functional; summary of the method: as §1
[46] = system: OVCAR-4; assay: Growth inhibition of human OVCAR4 cells; format: functional; summary of the method: as §1
[47] = system: MCF7; assay: Growth inhibition of human adriamycin-resistant MCF7 cells; format: functional; summary of the method: as §4
[48] = system: LOX IMVI; assay: Growth inhibition of human LOX IMVI cells; format: functional; summary of the method: as §1
[49] = system: Bacillus subtilis; assay: Antibacterial activity against Bacillus subtilis Presque Isle 620 by disk diffusion method; format: functional
[50] = system: SW-620; assay: Growth inhibition of human SW620 cells; format: functional; summary of the method: as §4
[51] = system: Hs-578T; assay: Growth inhibition of human HS578T cells; format: functional; summary of the method: as §1
[52] = system: SR; assay: Growth inhibition of human SR cells; format: functional; summary of the method: as §4
[53] = system: HOP-62; assay: Growth inhibition of human HOP62 cells; format: functional; summary of the method: as §1
[54] = system: Streptococcus pneumoniae; assay: Antibacterial activity against Streptococcus pneumoniae ATCC 6303 by disk diffusion method; format: functional
[55] = system: RPMI-8226; assay: Growth inhibition of human RPMI8226 cells; format: functional; summary of the method: as §1
[56] = system: PC-3; assay: Growth inhibition of human PC3 cells; format: functional; summary of the method: as §1
[57] = system: UACC-62; assay: Growth inhibition of human UACC62 cells; format: functional; summary of the method: as §4
[58] = system: HOP-92; assay: Growth inhibition of human HOP92 cells; format: functional; summary of the method: as §1
[59] = system: MDA-N; assay: Growth inhibition of human MDA-N cells; format: functional; summary of the method: as §1
[60] = system: IGROV-1; assay: Growth inhibition of human IGROV1 cells; format: functional; summary of the method: as §1
[61] = system: KM12; assay: Growth inhibition of human KM12 cells; format: functional; summary of the method: as §1
[62] = system: MDA-MB-231; assay: Growth inhibition of human MDA-MB-231/ATCC cells; format: functional; summary of the method: as §1
[63] = system: NCI-H226; assay: Growth inhibition of human NCI-H226 cells; format: functional; summary of the method: as §1
[64] = system: FaDu; assay: Growth inhibition of human FaDu cells; format: functional
[65] = system: ACHN; assay: Growth inhibition of human ACHN cells; format: functional; summary of the method: as §1
[66] = system: SF-295; assay: as §3; format: functional; summary of the method: as §4; remark: listed apart in the source
[67] = system: SF-539; assay: Growth inhibition of human SF539 cells; format: functional; summary of the method: as §4
[68] = read-out: ED50 (the source's name)

In the case of `C/C=C(/C)C(=O)OCc1nccc2c1C(=O)C(NC)=C(C)C2=O` [CRIBROSTATIN 4], the MIC [1] is reported as 6.25 µg/disc, the Activity [2] is reported as “inactive” and the GI50 [3] is reported as 0.18 µg/mL (≈ 0.573 µM). For the same compound, the Activity [4] was “inactive”, the Activity [5] was “inactive” and the GI50 [6] was 0.29 µg/mL (≈ 0.923 µM). The MIC [7] was 50 µg/disc, the GI50 [8] was 0.14 µg/mL (≈ 0.445 µM) and the Activity [9] was “inactive”. The GI50 [10] was 0.22 µg/mL (≈ 0.7 µM), the Activity [11] was “inactive” and the Activity [12] was “inactive”. The Activity [13] was “inactive”, the GI50 [14] was 0.3 µg/mL (≈ 0.954 µM) and the GI50 [15] was 0.36 µg/mL (≈ 1.15 µM). The GI50 [16] was 0.045 µg/mL (≈ 0.143 µM), the EC50 [16, 68] was 0.045 µg/mL (≈ 0.143 µM) and the Activity [17] was “inactive”.

For `C/C=C(/C)C(=O)OC[C@H]1C2=C(C=C3[C@H]4c5c(O)c(OC)c(C)c(O)c5C(=O)[C@@H](C(=O)N31)N4C)C(=O)C(C)=C(OC)C2=O` [CRIBROSTATIN 5], the MIC [1] was 6.25 µg/disc, the GI50 [18] was 5.37 µM and the GI50 [19] was 7.08 µM. It also gave a GI50 [20] of 1.82 µM, a GI50 [21] of 5.62 µM and a GI50 [22] greater than 10 µg/mL. The GI50 [23] was 6.46 µM, the GI50 [24] was 9.55 µM and the GI50 [25] was 2.09 µM. For the same compound, the Activity [26] was “inactive”, the Activity [27] was “inactive” and the GI50 [28] was 8.13 µM. For the same compound, the GI50 [29] was 3.6 µg/mL (≈ 6.22 µM), the MIC [30] was 50 µg/disc and the MIC [31] was 1.56 µg/disc. For the same compound, the GI50 [32] was 5.25 µM, the GI50 [33] was 0.389 µM and the Activity [2] was “inactive”. It also gave a GI50 [34] of 8.71 µM, a GI50 [3] of 2.2 µg/mL (≈ 3.8 µM) and an EC50 [3, 68] of 2.2 µg/mL (≈ 3.8 µM). The Activity [4] was “inactive”, the GI50 [35] was 1.91 µM and the GI50 [36] was 8.13 µM. For the same compound, the Activity [37] was “inactive”, the Activity [5] was “inactive” and the GI50 [6] was 5.6 µg/mL (≈ 9.68 µM). For the same compound, the GI50 [38] was 7.59 µM, the GI50 [39] was 4.17 µM and the GI50 [40] was 6.17 µM. The GI50 [41] was 4.27 µM, the GI50 [8] was greater than 10 µg/mL and the Activity [9] was “inactive”. It also gave a GI50 [42] of 4.37 µM, a GI50 [43] of 8.13 µM and an MIC [44] of 12.5 µg/disc. It also gave a GI50 [45] of 1.7 µM, a GI50 [46] of 1.82 µM and a GI50 [47] of 6.76 µM. For the same compound, the GI50 [10] was greater than 10 µg/mL, the GI50 [48] was 3.31 µM and the MIC [49] was 12.5 µg/disc. The GI50 [50] was 6.92 µM, the Activity [11] was “inactive” and the Activity [13] was “inactive”. For the same compound, the GI50 [51] was 8.71 µM, the GI50 [52] was 3.8 µM and the GI50 [53] was 7.59 µM. For the same compound, the MIC [54] was 6.25 µg/disc, the GI50 [55] was 6.17 µM and the GI50 [56] was 9.12 µM. It also gave a GI50 [57] of 9.77 µM, a GI50 [58] of 8.13 µM and a GI50 [14] greater than 10 µg/mL. It also gave a GI50 [15] greater than 10 µg/mL, a GI50 [59] of 2.19 µM and a GI50 [60] of 8.51 µM. It also gave a GI50 [16] of 24.6 µg/mL (≈ 42.5 µM), a GI50 [61] of 9.12 µM and a GI50 [62] of 2.69 µM. The GI50 [63] was 7.94 µM, the GI50 [64] was 0.26 µg/mL (≈ 0.449 µM) and the GI50 [65] was 7.94 µM. For the same compound, the GI50 [66] was 8.91 µM and the GI50 [67] was 5.75 µM.
